Measured values from ChEMBL document CHEMBL1126664, “Pyrazoline bisphosphonate esters as novel antiinflammatory and antiarthritic agents” (1993).

Experiments:
Type in all cases: functional
[1] = system: Mus musculus; assay: Inhibition of antigen-induced arthritis (AIA) in mice at the dose of 200 mg/kg in the non-injected paw
[2] = system: Rattus norvegicus; assay: Inhibition of rat adjuvant induced polyarthritis (AIP) at the dose of 100 mg/kg in the non-injected paw
In short: (§1)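 Rats received adjuvant (M. tuberculosis in mineral oil) into the left hindpaw on day 0. Compounds in sterile saline, pH 7.0, were given sc once daily for 28 days, with sc vehicle arthritic controls. Paw volume change in injected and noninjected hindpaws was measured on day 28 by mercury-displacement plethysmography.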

[3] = system: Mus musculus; assay: Inhibition of delayed type hypersensitivity granuloma results at 100 mg/kg in wet weight
In short: (§2)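 Groups of 10 female CF-1 mice (25 g) were sensitised sc over the inguinal lymph node with mBSA emulsion in Freund's incomplete adjuvant plus dextran. Two mBSA-soaked hydroxyapatite disks were implanted per mouse. Sc dosing ran daily from implantation to day 9, then granulomas were excised for wet and dry weights. Student's paired t test.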

[4] = system: Rattus norvegicus; assay: Inhibition of rat adjuvant induced polyarthritis (AIP) at the dose of 15 mg/kg in the injected paw; in short: as §1
[5] = system: Mus musculus; assay: Inhibition of delayed type hypersensitivity granuloma results at 100 mg/kg in dry weight; in short: as §2
[6] = system: Rattus norvegicus; assay: Inhibition of rat adjuvant induced polyarthritis (AIP) at the dose of 15 mg/kg in the non-njected paw; in short: as §1
[7] = system: Mus musculus; assay: Inhibition of antigen-induced arthritis (AIA) in mice at the dose of 50 mg/kg in the non-injected paw
[8] = system: Rattus norvegicus; assay: Inhibition of rat adjuvant induced polyarthritis (AIP) at the dose of 100 mg/kg in the injected paw; in short: as §1
[9] = system: Mus musculus; assay: Inhibition of antigen-induced arthritis (AIA) in mice at the dose of 100 mg/kg in the non-injected paw
[10] = system: Rattus norvegicus; assay: Inhibition of rat adjuvant-induced polyarthritis (AIP) at the dose of 5 mg/kg in the non-injected paw; in short: as §1
[11] = system: Rattus norvegicus; assay: Inhibition of rat adjuvant induced polyarthritis (AIP) at the dose of 5 mg/kg in the injected paw; in short: as §1
[12] = system: Rattus norvegicus; assay: Inhibition of rat adjuvant induced polyarthritis (AIP) at the dose of 60 mg/kg in the injected paw; in short: as §1
[13] = system: Mus musculus; assay: Inhibition of antigen induced arthritis (AIA) in mice at the dose of 50 mg/kg
In short: (§3)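 Mice were immunised, boosted after 7 days, and challenged 14 days later with 200 μg mBSA in saline into the left rear stifle joint. Dosing was sc in saline at pH 7.0, 5 of 7 days, from challenge (day 0) to day 28. H&E sagittal joint sections were graded 1–5 each for soft tissue inflammation, pannus, and cartilage and bone erosion, then summed (max 20). One-way ANOVA vs vehicle.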

[14] = system: Mus musculus; assay: Inhibition of delayed type hypersensitivity granuloma results at 25 mg/kg in wet weight; in short: as §2
[15] = system: Mus musculus; assay: Inhibition of delayed type hypersensitivity granuloma results at 50 mg/kg in dry weight; in short: as §2
[16] = system: Rattus norvegicus; assay: Inhibition of rat adjuvant-induced polyarthritis (AIP) at the dose of 100 mg/kg in the non-injected paw; in short: as §1
[17] = system: Mus musculus; assay: Inhibition of delayed type hypersensitivity granuloma results at 50 mg/kg in wet weight; in short: as §2
[18] = system: Mus musculus; assay: Inhibition of delayed type hypersensitivity granuloma results at 25 mg/kg in dry weight; in short: as §2
[19] = system: Mus musculus; assay: Inhibition of antigen induced arthritis (AIA) in mice at the dose of 100 mg/kg; in short: as §3
[20] = system: Rattus norvegicus; assay: Inhibition of rat adjuvant-induced polyarthritis (AIP) at the dose of 60 mg/kg in the non-injected paw; in short: as §1
[21] = system: Rattus norvegicus; assay: Inhibition of rat adjuvant-induced polyarthritis (AIP) at the dose of 15 mg/kg in the non-injected paw; in short: as §1
[22] = system: Rattus norvegicus; assay: Inhibition of rat adjuvant induced polyarthritis (AIP) at the dose of 15 mg/kg in the non-injected paw; in short: as §1
[23] = system: Mus musculus; assay: Inhibition of antigen-induced arthritis (AIA) in mice at the dose of 100 mg/kg; in short: as §3
[24] = system: Rattus norvegicus; assay: Inhibition of rat adjuvant-induced arthritis (AIP) at the dose of 15 mg/kg in the non-injected paw; in short: as §1
[25] = system: Rattus norvegicus; assay: Inhibition of rat adjuvant-induced arthritis (AIP) at the dose of 100 mg/kg in the non-injected paw; in short: as §1
[26] = system: Rattus norvegicus; assay: Inhibition of rat adjuvant induced arthritis (AIP) at the dose of 60 mg/kg in the non-injected paw; in short: as §1
[27] = system: Rattus norvegicus; assay: Inhibition of rat adjuvant induced arthritis (AIP) at the dose of 15 mg/kg in the non-injected paw; in short: as §1
[28] = system: Mus musculus; assay: Inhibition of antigen-induced arthritis (AIA) in mice at the dose of 200 mg/kg; in short: as §3
[29] = system: Mus musculus; assay: Inhibition of antigen-induced arthritis (AIA) in mice at the dose of 50 mg/kg; in short: as §3
[30] = system: Rattus norvegicus; assay: Inhibition of rat adjuvant induced arthritis (AIP) at the dose of 100 mg/kg in the non-injected paw; in short: as §1
[31] = system: Rattus norvegicus; assay: Inhibition of rat adjuvant induced arthritis (AIP) at the dose of 5 mg/kg in the non-injected paw; in short: as §1
[32] = system: Mus musculus; assay: Inhibition of antigen-induced arthritis (AIA) in mice at the dose of 25 mg/kg; in short: as §3

Structure (SMILES) | inhibition in vivo at 100 mg/kg [2] [%] | inhibition in vivo at 100 mg/kg [3] [%] | inhibition in vivo at 15 mg/kg [4] [%] | inhibition in vivo at 100 mg/kg [5] [%] | inhibition in vivo at 100 mg/kg [8] [%] | inhibition in vivo at 100 mg/kg [23] [%] | further results
CCOP(=O)(OCC)C1(P(=O)(OCC)OCC)CC(C(=O)C2CCCCC2)=NN1 | 29 | 33 | 9 | 31 | 16 | – | inhibition in vivo at 200 mg/kg [1]: 11%; inhibition in vivo at 15 mg/kg [6]: 14%; inhibition in vivo at 50 mg/kg [7]: 30%; inhibition in vivo at 100 mg/kg [9]: 3%
CCOP(=O)(OCC)C1(P(=O)(OCC)OCC)CC(C(=O)C(C)(C)C)=NN1 | – | 65 | 21 | 59 | 21 | – | inhibition in vivo at 5 mg/kg [10]: 64%; inhibition in vivo at 5 mg/kg [11]: 27%; inhibition in vivo at 60 mg/kg [12]: 38%; inhibition in vivo at 50 mg/kg [13]: 28%; inhibition in vivo at 25 mg/kg [14]: 46%; inhibition in vivo at 50 mg/kg [15]: 48%; inhibition in vivo at 100 mg/kg [16]: 76%; inhibition in vivo at 50 mg/kg [17]: 51%; inhibition in vivo at 25 mg/kg [18]: 38%; inhibition in vivo at 100 mg/kg [19]: 16%; inhibition in vivo at 60 mg/kg [20]: 64%; inhibition in vivo at 15 mg/kg [21]: 55%
CCOP(=O)(OCC)C1(P(=O)(OCC)OCC)CC(C(=O)c2ccc(Cl)cc2Cl)=NN1 | 12 | 55 | 3 | 44 | 0 | 0 | inhibition in vivo at 15 mg/kg [22]: 38%
CCOP(=O)(OCC)C1(P(=O)(OCC)OCC)CC(C(=O)c2ccc(Cl)cc2)=NN1 | – | 28 | – | 33 | – | – | –
CCOP(=O)(OCC)C1(P(=O)(OCC)OCC)CC(C(=O)c2ccccc2)=NN1Cc1cccc(CN2N=C(C(=O)c3ccccc3)CC2(P(=O)(OCC)OCC)P(=O)(OCC)OCC)c1 | – | – | – | -31 | – | – | –
CCOP(=O)(OCC)C1(P(=O)(OCC)OCC)CC(C(=O)c2cccc(C)c2)=NN1 | – | 41 | 6 | 41 | 3 | – | inhibition in vivo at 15 mg/kg [24]: 54%; inhibition in vivo at 100 mg/kg [25]: 50%; inhibition in vivo at 100 mg/kg [9]: 16%
CCOP(=O)(OCC)C1(P(=O)(OCC)OCC)CC(C(=O)c2ccccc2F)=NN1 | – | 20 | – | 17 | – | – | –
CCOP(=O)(OCC)C1(P(=O)(OCC)OCC)CC(C(=O)c2ccccc2)=NN1 | – | 56 | 25 | 51 | 13 | 48 | inhibition in vivo at 5 mg/kg [11]: 28%; inhibition in vivo at 60 mg/kg [12]: 23%; inhibition in vivo at 25 mg/kg [14]: 36%; inhibition in vivo at 60 mg/kg [26]: 56%; inhibition in vivo at 50 mg/kg [15]: 42%; inhibition in vivo at 50 mg/kg [17]: 33%; inhibition in vivo at 15 mg/kg [27]: 31%; inhibition in vivo at 200 mg/kg [28]: 48%; inhibition in vivo at 50 mg/kg [29]: 35%; inhibition in vivo at 25 mg/kg [18]: 42%; inhibition in vivo at 100 mg/kg [30]: 50%; inhibition in vivo at 5 mg/kg [31]: 50%; inhibition in vivo at 25 mg/kg [32]: 16%
CCOP(=O)(OCC)C1(P(=O)(OCC)OCC)CC(C(=O)c2ccc(OC)cc2)=NN1 | 16 | 35 | 12 | 50 | 0 | 23 | inhibition in vivo at 15 mg/kg [22]: 17%
